Laboratory results taken from ChEMBL document CHEMBL4033712, “Synthesis and biological evaluation of new C-12(α/β)-(N-) sulfamoyl-phenylamino-14-deoxy-andrographolide derivatives as potent anti-cancer agents” (Bioorg Med Chem Lett, 2017).

How the values were obtained:
Type in all cases: functional
CCRF-CEM = assay: Anticancer activity against human CCRF-CEM cells assessed as cell growth at 10 uM after 48 hrs by sulforhodamine B assay relative to control; settings: read-out: Activity
How it was run: (§1)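 Single-dose NCI-60 panel screen: compound added at 10 µM and the culture incubated 48 h. The end point was read by protein staining with sulforhodamine B. The value is percent growth of treated cells relative to untreated control cells, reported as a mean graph across the panel.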

SR = assay: Anticancer activity against human SR cells assessed as cell growth at 10 uM after 48 hrs by sulforhodamine B assay relative to control; settings: read-out: Activity
How it was run: (§2)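 NCI-60 single-dose screen: compound added at 10 µM, cultures incubated 48 h. End point by sulforhodamine B protein-binding dye. Value reported as percent growth of treated cells relative to untreated control cells.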

NCI-H226 = assay: Anticancer activity against human NCI-H226 cells assessed as cell growth at 10 uM after 48 hrs by sulforhodamine B assay relative to control; settings: NCI-H226, 48 h, read-out: Activity; how it was run: as §1
NCI-H460 = assay: Anticancer activity against human NCI-H460 cells assessed as cell growth at 10 uM after 48 hrs by sulforhodamine B assay relative to control; settings: NCI-H460, 48 h, read-out: Activity; how it was run: as §1
NCI-H522 = assay: Anticancer activity against human NCI-H522 cells assessed as cell growth at 10 uM after 48 hrs by sulforhodamine B assay relative to control; settings: NCI-H522, 48 h, read-out: Activity; how it was run: as §1
COLO 205 = assay: Anticancer activity against human COLO205 cells assessed as cell growth at 10 uM after 48 hrs by sulforhodamine B assay relative to control; settings: COLO 205, 48 h, read-out: Activity; how it was run: as §1
HCC 2998 = assay: Anticancer activity against human HCC2998 cells assessed as cell growth at 10 uM after 48 hrs by sulforhodamine B assay relative to control; settings: HCC 2998, 48 h, read-out: Activity; how it was run: as §1
HCT-15 = assay: Anticancer activity against human HCT15 cells assessed as cell growth at 10 uM after 48 hrs by sulforhodamine B assay relative to control; settings: HCT-15, 48 h, read-out: Activity; how it was run: as §1
HT-29 = assay: Anticancer activity against human HT-29 cells assessed as cell growth at 10 uM after 48 hrs by sulforhodamine B assay relative to control; settings: HT-29, 48 h, read-out: Activity; how it was run: as §1
SW-620 = assay: Anticancer activity against human SW620 cells assessed as cell growth at 10 uM after 48 hrs by sulforhodamine B assay relative to control; settings: SW-620, 48 h, read-out: Activity; how it was run: as §2
SF-268 = assay: Anticancer activity against human SF268 cells assessed as cell growth at 10 uM after 48 hrs by sulforhodamine B assay relative to control; settings: SF-268, 48 h, read-out: Activity; how it was run: as §1
U-251 = assay: Anticancer activity against human U251 cells assessed as cell growth at 10 uM after 48 hrs by sulforhodamine B assay relative to control; settings: U-251, 48 h, read-out: Activity; how it was run: as §2
MDA-MB-435 = assay: Anticancer activity against human MDA-MB-435 cells assessed as cell growth at 10 uM after 48 hrs by sulforhodamine B assay relative to control; settings: MDA-MB-435, 48 h, read-out: Activity; how it was run: as §1
SK-MEL-2 = assay: Anticancer activity against human SK-MEL-2 cells assessed as cell growth at 10 uM after 48 hrs by sulforhodamine B assay relative to control; settings: SK-MEL-2, 48 h, read-out: Activity; how it was run: as §1
SK-MEL-28 = assay: Anticancer activity against human SK-MEL-28 cells assessed as cell growth at 10 uM after 48 hrs by sulforhodamine B assay relative to control; settings: SK-MEL-28, 48 h, read-out: Activity; how it was run: as §1
SK-MEL-5 = assay: Anticancer activity against human SK-MEL-5 cells assessed as cell growth at 10 uM after 48 hrs by sulforhodamine B assay relative to control; settings: SK-MEL-5, 48 h, read-out: Activity; how it was run: as §1
UACC-257 = assay: Anticancer activity against human UACC257 cells assessed as cell growth at 10 uM after 48 hrs by sulforhodamine B assay relative to control; settings: UACC-257, 48 h, read-out: Activity; how it was run: as §2
OVCAR-3 = assay: Anticancer activity against human OVCAR3 cells assessed as cell growth at 10 uM after 48 hrs by sulforhodamine B assay relative to control; settings: OVCAR-3, 48 h, read-out: Activity; how it was run: as §1
OVCAR-8 = assay: Anticancer activity against human OVCAR8 cells assessed as cell growth at 10 uM after 48 hrs by sulforhodamine B assay relative to control; settings: OVCAR-8, 48 h, read-out: Activity; how it was run: as §1
SK-OV-3 = assay: Anticancer activity against human SKOV3 cells assessed as cell growth at 10 uM after 48 hrs by sulforhodamine B assay relative to control; settings: SK-OV-3, 48 h, read-out: Activity; how it was run: as §1
ACHN = assay: Anticancer activity against human ACHN cells assessed as cell growth at 10 uM after 48 hrs by sulforhodamine B assay relative to control; settings: read-out: Activity; how it was run: as §1
CAKI-1 = assay: Anticancer activity against human Caki1 cells assessed as cell growth at 10 uM after 48 hrs by sulforhodamine B assay relative to control; settings: CAKI-1, 48 h, read-out: Activity; how it was run: as §1
SN12C = assay: Anticancer activity against human SN12C cells assessed as cell growth at 10 uM after 48 hrs by sulforhodamine B assay relative to control; settings: read-out: Activity; how it was run: as §1
UO-31 = assay: Anticancer activity against human UO31 cells assessed as cell growth at 10 uM after 48 hrs by sulforhodamine B assay relative to control; settings: UO-31, 48 h, read-out: Activity; how it was run: as §2
PC-3 = assay: Anticancer activity against human PC3 cells assessed as cell growth at 10 uM after 48 hrs by sulforhodamine B assay relative to control; settings: PC-3, 48 h, read-out: Activity; how it was run: as §1
DU-145 = assay: Anticancer activity against human DU145 cells assessed as cell growth at 10 uM after 48 hrs by sulforhodamine B assay relative to control; settings: DU-145, 48 h, read-out: Activity; how it was run: as §1
MCF7 = assay: Anticancer activity against human MCF7 cells assessed as cell growth at 10 uM after 48 hrs by sulforhodamine B assay relative to control; settings: MCF7, 48 h, read-out: Activity; how it was run: as §1
MDA-MB-231 = assay: Anticancer activity against human MDA-MB-231 cells assessed as cell growth at 10 uM after 48 hrs by sulforhodamine B assay relative to control; settings: MDA-MB-231, 48 h, read-out: Activity; how it was run: as §1
BT-549 = assay: Anticancer activity against human BT549 cells assessed as cell growth at 10 uM after 48 hrs by sulforhodamine B assay relative to control; settings: BT-549, 48 h, read-out: Activity; how it was run: as §1
T47D = assay: Anticancer activity against human T47D cells assessed as cell growth at 10 uM after 48 hrs by sulforhodamine B assay relative to control; settings: read-out: Activity; how it was run: as §2
MDA-MB-468 = assay: Anticancer activity against human MDA-MB-468 cells assessed as cell growth at 10 uM after 48 hrs by sulforhodamine B assay relative to control; settings: MDA-MB-468, 48 h, read-out: Activity; how it was run: as §1

C=C1CC[C@@H]2[C@](C)(COC(C)=O)[C@H](OC(C)=O)CC[C@@]2(C)[C@H]1CC(Nc1ccc(S(=O)(=O)Nc2nc(C)cc(C)n2)cc1)C1=CCOC1=O (stereo partly specified)
growth at 10 µM (CCRF-CEM): 2.96%
growth at 10 µM (SR): 22.2%
growth at 10 µM (NCI-H226): 86.7%
growth at 10 µM (NCI-H460): 90.3%
growth at 10 µM (NCI-H522): 22%
growth at 10 µM (COLO 205): 77%
growth at 10 µM (HCC 2998): 100%
growth at 10 µM (HCT-15): 49.2%
growth at 10 µM (HT-29): 46.2%
growth at 10 µM (SW-620): 40%
growth at 10 µM (SF-268): 93.3%
growth at 10 µM (U-251): 48.2%
growth at 10 µM (MDA-MB-435): 67%
growth at 10 µM (SK-MEL-2): 88.5%
growth at 10 µM (SK-MEL-28): 83.5%
growth at 10 µM (SK-MEL-5): 74.2%
growth at 10 µM (UACC-257): 67.9%
growth at 10 µM (OVCAR-3): 44.8%
growth at 10 µM (OVCAR-8): 62%
growth at 10 µM (SK-OV-3): 112%
growth at 10 µM (ACHN): 71.6%
growth at 10 µM (CAKI-1): 74%
growth at 10 µM (SN12C): 38.2%
growth at 10 µM (UO-31): 71.2%
growth at 10 µM (PC-3): 65.2%
growth at 10 µM (DU-145): 82.3%
growth at 10 µM (MCF7): 40.3%
growth at 10 µM (MDA-MB-231): 107%
growth at 10 µM (BT-549): 71.9%
growth at 10 µM (T47D): 68.8%
growth at 10 µM (MDA-MB-468): 41%
